In general, IC50 refers to the concentration at which inhibition is half-maximal. For orientation: MFC means the smallest concentration meeting the test's criterion for killing the fungus. A higher MFC goes with weaker fungicidal potency. The IC90 is the concentration at which the effect reaches the 90% level. Read a low IC90 as greater potency. The term MIC denotes the least concentration at which growth counts as inhibited.

From ChEMBL document CHEMBL1144547, “Synthesis, antimalarial, antileishmanial, antimicrobial, cytotoxicity, and methemoglobin (MetHB) formation activities of new 8-quinolinamines” (Bioorg Med Chem, 2007) come the findings set out here.

Molecules are shown by their SMILES. In brackets after ≈: the same amount, converted by molar mass. Activity calls are given as the source filed them.

Data set [1] has as its system Cryptococcus neoformans. The data set can be described thus: Antifungal activity against Cryptococcus neoformans ATCC 90113 after 68 to 72 hrs. In kind it is functional, organism-based.
Data set [2] has as its system Leishmania donovani. The experiment in a line: Antileishmanial activity against Leishmania donovani promastigotes by Alamar blue assay. Type of data set: functional, organism-based. In general terms: The colour change of resazurin is a common sign of viable cells or microbes.
In data set [3] the test system is Pichia kudriavzevii. The experiment in a line: Antifungal activity against Candida krusei ATCC 6258 after 18 to 24 hrs. In kind it is functional, organism-based.
Data set [4] deals with Candida albicans. The experiment in a line: Antifungal activity against Candida albicans ATCC 90028 after 18 to 24 hrs. Type of data set: functional, organism-based.
Data set [5] concerns Nakaseomyces glabratus. The experiment in a line: Antifungal activity against Candida glabrata ATCC 90030 after 18 to 24 hrs. Type of data set: functional, organism-based.
For data set [6], the system named is Plasmodium falciparum. The experiment in a line: Antimalarial activity against chloroquine-sensitive Plasmodium falciparum D6. Type of data set: functional, organism-based.
Data set [7] concerns Plasmodium falciparum. The experiment in a line: Antimalarial activity against chloroquine-resistant Plasmodium falciparum W2. Type of data set: functional, organism-based.
A short description of data set [8]: Selectivity index, Ratio of IC50 in Vero cells to IC50 in chloroquine-resistant Plasmodium falciparum W2. Type of data set: functional.
Data set [9] in a line: Selectivity index, Ratio of IC50 in Vero cells to IC50 in chloroquine-sensitive Plasmodium falciparum D6. In kind it is functional.
Data set [10] has as its system Vero. The experiment in a line: Cytotoxicity against Vero cells upto 23.8 ng/ml by neutral red assay. In kind it is cell-based. The following applies: chlorocebus sabaeus, in the assay text read “23.8 µg/ml” for “23.8 ng/ml”. In a few lines: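 Vero monkey kidney fibroblasts (ATCC), neutral red uptake read-out; compounds tested up to a highest concentration of 23.8 µg/mL.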

The test system of data set [11] is Candida albicans. The data set can be described thus: Antifungal activity against Candida albicans ATCC 90028 at 20 ug/mL after 18 to 24 hrs. In kind it is functional, organism-based.
The test system of data set [12] is Plasmodium berghei. The experiment in a line: Antimalarial activity as parasite elimination against Plasmodium berghei in mice (Mus musculus) at 100 mg/kg/day peroral dose over 4 days. Type of data set: functional, organism-based. In short, it runs like this:
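Mice, 6 per group, infected with drug-sensitive P. berghei; oral dosing on days 0–3 post infection (×4); vehicle-only and chloroquine 10 mg/kg/day×4 oral controls. Curative means no parasites and survival to day D+60; suppressive means negative parasitaemia to D+7.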

Data set [13] in a line: Methemoglobin toxicity in human erythrocytes incubated with mouse liver microsomes assessed as MetHb formation at 20 ug/mL by biotransformation linked assay. Details: species or system Erythrocyte, Microsome. In short, it runs like this:
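Compound at 20 µg/mL co-incubated 1 h at 37 °C, shaking, with mouse liver microsomes (500 µg protein), human erythrocytes (50% hematocrit suspension), NADPH-regenerating system, KCl, in 100 mM potassium phosphate pH 7.4; cells pelleted, lysed in Triton X-100 phosphate buffer pH 7.8; MetHb relative to total Hb by Evelyn–Malloy spectrophotometry; % versus vehicle control.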

As to `C[C@@H]1[C@H](O)[C@@H](C)/C=C/C=C/C=C/C=C/C=C/C=C/C=C/[C@H](O[C@@H]2O[C@H](C)[C@@H](O)[C@H](N)[C@@H]2O)C[C@@H]2O[C@](O)(C[C@@H](O)C[C@@H](O)[C@H](O)CC[C@@H](O)C[C@@H](O)CC(=O)O[C@H]1C)C[C@H](O)[C@H]2C(=O)O` [AMPHOTERICIN B], the IC50 in [1] was determined as 0.75 µg/mL (≈ 0.812 µM); in data set [3] it was 0.6 µg/mL (≈ 0.649 µM); in data set [4], 0.25 µg/mL (≈ 0.271 µM); in data set [5] it was 0.07 µg/mL (≈ 0.0758 µM). Also, the MFC in data set [1] was 1.5 µg/mL (≈ 1.62 µM); in data set [5], 0.625 µg/mL (≈ 0.676 µM). This molecule also displayed an IC90 in data set [2] of 0.35 µg/mL (≈ 0.379 µM). This molecule gave a minimal inhibitory concentration (MIC) in data set [5] of 0.31 µg/mL (≈ 0.335 µM).
With `C[C@@H]1CC[C@H]2[C@@H](C)C(=O)O[C@@H]3O[C@@]4(C)CC[C@@H]1[C@]32OO4` [ARTEMISININ], the IC50 stood at 0.0152 µg/mL (≈ 0.0538 µM) in [6] and 0.009 µg/mL (≈ 0.0319 µM) in data set [7]. Also, the Selectivity index in data set [8] was 2644; in data set [9], 1565.
In the case of `N=C(N)c1ccc(OCCCCCOc2ccc(C(=N)N)cc2)cc1` [PENTAMIDINE], in [2], the IC50 was 1 µg/mL (≈ 2.94 µM) and the IC90 amounted to 3.8 µg/mL (≈ 11.2 µM).
With `COc1cc(NC(C)CCCN)c2ncccc2c1` (stereo not given) [PRIMAQUINE], the Activity entry is given as “Non-toxic” in data set [10] and 47.9% in data set [13]. Also, the result in [2], in [11] and in data set [12] was inactive. The same molecule came in with an IC50 in [2] of 19.9 µg/mL (≈ 76.7 µM).
